# Measured values from different studies.
# Lines come from different studies, so protocols differ.
# Target: Serine/threonine-protein kinase Sgk1 (SGK1, Homo sapiens, UniProt O00141)
SMILES,assay,setting,endpoint,result
O=C(Nc1cnn(-c2csc(C(=O)NC3COC3)c2)c1)Nc1c(F)cccc1Cl,"enzyme activity, inhibitor",5 µM,remaining activity,95.4%
CCN(CC)CCNC(=O)c1c(C)[nH]c(/C=C2\C(=O)Nc3ccc(F)cc32)c1C,"enzyme activity, inhibitor",0.3 µM,inhibition,28%
CCCS(=O)(=O)Nc1ccc(F)c(C(=O)c2c[nH]c3ncc(-c4ccc(Cl)cc4)cc23)c1F,"enzyme activity, inhibitor",1 µM,inhibition,< 10%
Cc1ccc(NC(=O)c2ccc(C)c(C(F)(F)F)c2)cc1C#Cc1nn(C2CCC(O)CC2)c2ncnc(N)c12 (stereo not drawn),cell-free assay,10 µM,remaining signal,90%
CCCOc1ccc(OC)c(F)c1C(=O)c1ccc(C(=O)N[C@@H]2CNC[C@H]2NC(=O)c2ccc3[nH]ncc3c2)cc1,"enzyme activity, inhibitor",0.1 µM,remaining activity,64%
O=C(O)[C@@H]1[C@@H](Cn2nnc3ccccc3c2=O)CC[C@H]1C(=O)c1ccc(OCCC2CCOCC2)cc1,"cell-free assay, competition with immobilised ligand",1 µM,remaining binding,74%
O=C1Nc2ccc(Cl)cc2C1=Cc1cc(Cl)c(O)c(Cl)c1,cell-free assay,0.5 µM,remaining signal,91.3%
O=C(NCCCC1CCCCC1)c1ccc(CNC(=O)c2cnn(-c3ccccc3)c2C(F)(F)F)cc1,"cell-free assay, competition with immobilised ligand",0.1 µM,remaining binding,100%
CNc1cccc2cc(C(=O)Nc3ccc(C(=O)O)cc3)c(=O)[nH]c12,"enzyme activity, inhibitor",10 µM,inhibition,8.2%
CN(C)C(=O)Cn1cc(-c2nc(C3(c4ccc(-c5cnc(N)nc5)cc4)CC3)no2)cn1,"cell-free assay, competition with immobilised ligand",1 µM,remaining binding,96%
CN(C)C1CCN(CC#Cc2nn(C3CCCC3)c3nc(NCc4ccccc4)ncc23)C1 (stereo not drawn),"enzyme activity, inhibitor, FRET",10 µM,inhibition,20%
CC(C)(C)c1nc(-c2cccc(NS(=O)(=O)c3c(F)cccc3F)c2F)c(-c2ccnc(N)n2)s1,"enzyme activity, inhibitor, radiometric",1 µM,remaining activity,75%
Cc1c(C(=O)O)cc(-c2ccc(C3CCNCC3)cc2)c2ccc(-c3ccc(C(F)(F)F)cc3)cc12,"binding, competition with immobilised ligand",1 µM,remaining binding,100%
Oc1cccc(-c2nc(N3CCOCC3)c3oc4ncccc4c3n2)c1,"enzyme activity, inhibitor",10 µM,remaining activity,92%
O=[N+]([O-])c1cccc2[nH]c(CNc3nc(N4CCOCC4)nc4c3ncn4-c3ccsc3)nc12,"binding, competition with immobilised ligand",10 µM,binding vs control,57%
Cc1cc(-n2nc(Cc3cc(F)cc(C(F)(F)F)c3)nc2C)ccc1C(N)=O,"cell-free assay, competition with immobilised ligand",1 µM,remaining binding,100%
Nc1nc(NC2CCCCC2)sc1C(=O)c1ccccc1,"enzyme activity, inhibitor",10 µM,remaining activity,81%
COc1cc(Nc2cnc(C#N)c(O[C@H](C)CN(C)C)n2)ncc1-c1cnn(C)c1,"enzyme activity, inhibitor, radiometric",1 µM,remaining activity,79%
CC(C)(O)c1cncc(-c2nc3ccc(F)cc3n2C2CC2)c1,"cell-free assay, competition with immobilised ligand",1 µM,remaining binding,100%
C=CC(=O)Nc1cc(Nc2nccc(Nc3cc(Cl)c(F)cc3C(C)(C)O)n2)c(OC)cc1N1CC[C@@H](N(C)C)C1,"enzyme activity, inhibitor",1 µM,inhibition,12%
CC/C(=N\NC(=O)NCc1cccc(O)c1)c1ccc(O)c(C)c1O,"enzyme activity, inhibitor",0.1 µM,inhibition,75.4%
